The source made the active and inactive calls. The rule behind the calls is not given here.
Legend:
[1] = biological target: cAMP and cAMP-inhibited cGMP 3',5'-cyclic phosphodiesterase 10A (Homo sapiens, UniProt Q9Y233); assay: Inhibition of human recombinant PDE10A assessed as inhibition of [3H]cAMP hydrolysis by scintillation proximity assay
Procedure, shortened: (§1)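 Scintillation proximity assay on recombinant human PDEs 1–11, with [³H]cAMP as substrate and hydrolysis of cAMP to AMP as read-out. Ki values are means of two experiments.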

[2] = biological target: T1, cGMP-inhibited 3',5'-cyclic phosphodiesterase 3A (Homo sapiens, UniProt Q14432); assay: Inhibition of human recombinant PDE3A assessed as inhibition of [3H]cAMP hydrolysis by scintillation proximity assay; procedure, shortened: as §1
[3] = biological target: T2, High affinity 3',5'-cyclic-AMP phosphodiesterase 7A (Homo sapiens, UniProt Q13946); assay: Inhibition of human recombinant PDE7A1 assessed as inhibition of [3H]cAMP hydrolysis by scintillation proximity assay; procedure, shortened: as §1
[4] = Clearance in human hepatocytes assessed per 10^6 cells; type: ADME, cell-based, Hepatocyte; conditions: read-out: CLH
[5] = Clearance in rat hepatocytes assessed per 10^6 cells; type: ADME, cell-based, Hepatocyte; conditions: read-out: CLH
[6] = Clearance in monkey hepatocytes assessed per 10^6 cells; type: ADME, cell-based, Macaca mulatta, Hepatocyte; conditions: rhesus monkey, read-out: CLH
[7] = biological target: T1, cGMP-inhibited 3',5'-cyclic phosphodiesterase 3A; assay: Inhibition of human recombinant PDE3A assessed as inhibition of [3H]cAMP hydrolysis at 3 uM by scintillation proximity assay
Procedure, shortened: (§2)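 Recombinant human PDE3A or PDE7A1 was tested at a single 3 µM level in the scintillation proximity assay, with [³H]cAMP as substrate and cAMP-to-AMP hydrolysis as read-out. Results are expressed as % inhibition.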

[8] = biological target: T2, High affinity 3',5'-cyclic-AMP phosphodiesterase 7A; assay: Inhibition of human recombinant PDE7A1 assessed as inhibition of [3H]cAMP hydrolysis at 3 uM by scintillation proximity assay; procedure, shortened: as §2
[9] = Solubility of the compound in 2% DMSO at pH 7.4; type: physicochemical
hERG (KCNH2) = hERG (KCNH2) (Homo sapiens, UniProt Q12809); assay: Inhibition of human ERG at 10 uM
Procedure, shortened: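 hERG inhibition was measured on the IonWorks platform at 10 µM.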

[10] = Dissociation constant, pKa of the compound; type: physicochemical
Phosphodiesterase 1 = Phosphodiesterase 1 (Homo sapiens, UniProt P54750+Q01064+Q14123); assay: Inhibition of human recombinant PDE1 assessed as inhibition of [3H]cAMP hydrolysis by scintillation proximity assay; type: protein assay; procedure, shortened: as §1
[11] = biological target: cGMP-dependent 3',5'-cyclic phosphodiesterase (Homo sapiens, UniProt O00408); assay: Inhibition of human recombinant PDE2 assessed as inhibition of [3H]cAMP hydrolysis by scintillation proximity assay; procedure, shortened: as §1
Phosphodiesterase 4 = Phosphodiesterase 4 (Homo sapiens, UniProt P27815+Q08499+Q07343+Q08493); assay: Inhibition of human recombinant PDE4 assessed as inhibition of [3H]cAMP hydrolysis by scintillation proximity assay; type: protein assay; procedure, shortened: as §1
[12] = biological target: cGMP-specific 3',5'-cyclic phosphodiesterase (Homo sapiens, UniProt O76074); assay: Inhibition of human recombinant PDE5 assessed as inhibition of [3H]cAMP hydrolysis by scintillation proximity assay; procedure, shortened: as §1
Phosphodiesterase 6 = assay: Inhibition of human recombinant PDE6 assessed as inhibition of [3H]cAMP hydrolysis by scintillation proximity assay; type: protein assay; procedure, shortened: as §1
Phosphodiesterase 8 = Phosphodiesterase 8 (Homo sapiens, UniProt O95263+O60658); assay: Inhibition of human recombinant PDE8 assessed as inhibition of [3H]cAMP hydrolysis by scintillation proximity assay; type: protein assay; procedure, shortened: as §1
[13] = biological target: High affinity cGMP-specific 3',5'-cyclic phosphodiesterase 9A (Homo sapiens, UniProt O76083); assay: Inhibition of human recombinant PDE9 assessed as inhibition of [3H]cAMP hydrolysis by scintillation proximity assay; procedure, shortened: as §1
[14] = biological target: Dual 3',5'-cyclic-AMP and -GMP phosphodiesterase 11A (Homo sapiens, UniProt Q9HCR9); assay: Inhibition of human recombinant PDE11 assessed as inhibition of [3H]cAMP hydrolysis by scintillation proximity assay; procedure, shortened: as §1
Rattus norvegicus = assay: Antipsychotic activity in CD rat assessed as inhibition of MK801-induced hyperactivity at 30 mg/kg, po; type: functional, organism-based; set-up: dose 30 mg/kg
Procedure, shortened: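 Male CD rats were habituated to locomotor activity chambers 24 h before testing. On test day, MK-801 (0.3 mg/kg, sc) was co-administered with the PDE10 inhibitor (po) and the rats were placed in the apparatus. Inhibition is the activity of the inhibitor+MK-801 group as a percent of the vehicle+MK-801 group.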

[15] = Drug uptake in CD rat brain at 30 mg/kg, po after 1 hr; type: ADME, organism-based; set-up: dose 30 mg/kg, route oral

Sequence of cGMP-dependent 3',5'-cyclic phosphodiesterase (O00408 whole entry): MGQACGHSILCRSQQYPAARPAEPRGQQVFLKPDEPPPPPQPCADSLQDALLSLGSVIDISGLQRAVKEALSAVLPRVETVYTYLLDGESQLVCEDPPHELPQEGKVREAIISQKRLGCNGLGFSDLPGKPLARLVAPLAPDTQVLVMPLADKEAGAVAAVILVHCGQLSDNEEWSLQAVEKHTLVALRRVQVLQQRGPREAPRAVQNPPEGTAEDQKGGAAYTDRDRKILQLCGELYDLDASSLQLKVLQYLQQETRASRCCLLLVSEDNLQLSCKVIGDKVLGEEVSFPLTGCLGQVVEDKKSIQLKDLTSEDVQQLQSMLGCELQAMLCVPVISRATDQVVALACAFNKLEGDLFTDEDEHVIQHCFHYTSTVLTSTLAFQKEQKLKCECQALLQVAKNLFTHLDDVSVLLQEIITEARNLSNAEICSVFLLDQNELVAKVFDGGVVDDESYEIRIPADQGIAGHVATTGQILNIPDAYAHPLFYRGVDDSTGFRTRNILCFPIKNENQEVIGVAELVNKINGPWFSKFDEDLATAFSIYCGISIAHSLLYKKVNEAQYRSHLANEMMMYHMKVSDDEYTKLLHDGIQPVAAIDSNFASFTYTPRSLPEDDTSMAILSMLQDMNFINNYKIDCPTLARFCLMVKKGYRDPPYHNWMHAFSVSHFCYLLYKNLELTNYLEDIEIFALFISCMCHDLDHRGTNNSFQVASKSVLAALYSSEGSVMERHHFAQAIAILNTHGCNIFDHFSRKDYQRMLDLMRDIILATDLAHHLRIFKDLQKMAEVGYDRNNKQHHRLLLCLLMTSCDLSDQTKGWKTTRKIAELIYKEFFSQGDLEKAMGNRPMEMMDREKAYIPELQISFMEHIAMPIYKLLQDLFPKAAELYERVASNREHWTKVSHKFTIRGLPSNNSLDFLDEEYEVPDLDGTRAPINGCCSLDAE
Sequence of cAMP and cAMP-inhibited cGMP 3',5'-cyclic phosphodiesterase 10A (Q9Y233 whole entry): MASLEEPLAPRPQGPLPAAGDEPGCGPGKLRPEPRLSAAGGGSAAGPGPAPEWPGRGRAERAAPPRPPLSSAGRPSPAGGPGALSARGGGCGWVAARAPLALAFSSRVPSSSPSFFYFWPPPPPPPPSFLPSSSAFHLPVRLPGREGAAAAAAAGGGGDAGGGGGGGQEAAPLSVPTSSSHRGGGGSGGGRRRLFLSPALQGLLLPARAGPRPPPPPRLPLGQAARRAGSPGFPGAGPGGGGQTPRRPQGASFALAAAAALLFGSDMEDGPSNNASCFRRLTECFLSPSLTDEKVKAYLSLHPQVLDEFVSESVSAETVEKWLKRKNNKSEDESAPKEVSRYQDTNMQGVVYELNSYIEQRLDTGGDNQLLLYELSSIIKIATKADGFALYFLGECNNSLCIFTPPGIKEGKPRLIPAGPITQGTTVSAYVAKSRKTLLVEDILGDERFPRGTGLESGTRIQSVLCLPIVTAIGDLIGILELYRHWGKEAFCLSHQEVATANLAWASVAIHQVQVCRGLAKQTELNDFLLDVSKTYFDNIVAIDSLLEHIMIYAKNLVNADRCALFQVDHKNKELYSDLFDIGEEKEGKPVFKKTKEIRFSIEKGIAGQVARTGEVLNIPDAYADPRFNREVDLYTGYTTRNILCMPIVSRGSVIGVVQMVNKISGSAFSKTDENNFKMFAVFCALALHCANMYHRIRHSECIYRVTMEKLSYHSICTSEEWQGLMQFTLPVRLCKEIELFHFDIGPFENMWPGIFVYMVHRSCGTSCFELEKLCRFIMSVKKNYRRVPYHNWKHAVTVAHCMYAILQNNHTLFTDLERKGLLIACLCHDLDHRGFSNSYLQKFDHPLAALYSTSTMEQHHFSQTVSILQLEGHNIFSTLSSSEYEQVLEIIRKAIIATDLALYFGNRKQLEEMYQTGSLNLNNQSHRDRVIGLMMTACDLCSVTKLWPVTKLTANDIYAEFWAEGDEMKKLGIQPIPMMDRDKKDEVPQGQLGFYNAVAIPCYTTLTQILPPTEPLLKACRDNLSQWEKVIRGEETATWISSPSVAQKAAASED
Sequence of hERG (KCNH2) (Q12809 whole entry): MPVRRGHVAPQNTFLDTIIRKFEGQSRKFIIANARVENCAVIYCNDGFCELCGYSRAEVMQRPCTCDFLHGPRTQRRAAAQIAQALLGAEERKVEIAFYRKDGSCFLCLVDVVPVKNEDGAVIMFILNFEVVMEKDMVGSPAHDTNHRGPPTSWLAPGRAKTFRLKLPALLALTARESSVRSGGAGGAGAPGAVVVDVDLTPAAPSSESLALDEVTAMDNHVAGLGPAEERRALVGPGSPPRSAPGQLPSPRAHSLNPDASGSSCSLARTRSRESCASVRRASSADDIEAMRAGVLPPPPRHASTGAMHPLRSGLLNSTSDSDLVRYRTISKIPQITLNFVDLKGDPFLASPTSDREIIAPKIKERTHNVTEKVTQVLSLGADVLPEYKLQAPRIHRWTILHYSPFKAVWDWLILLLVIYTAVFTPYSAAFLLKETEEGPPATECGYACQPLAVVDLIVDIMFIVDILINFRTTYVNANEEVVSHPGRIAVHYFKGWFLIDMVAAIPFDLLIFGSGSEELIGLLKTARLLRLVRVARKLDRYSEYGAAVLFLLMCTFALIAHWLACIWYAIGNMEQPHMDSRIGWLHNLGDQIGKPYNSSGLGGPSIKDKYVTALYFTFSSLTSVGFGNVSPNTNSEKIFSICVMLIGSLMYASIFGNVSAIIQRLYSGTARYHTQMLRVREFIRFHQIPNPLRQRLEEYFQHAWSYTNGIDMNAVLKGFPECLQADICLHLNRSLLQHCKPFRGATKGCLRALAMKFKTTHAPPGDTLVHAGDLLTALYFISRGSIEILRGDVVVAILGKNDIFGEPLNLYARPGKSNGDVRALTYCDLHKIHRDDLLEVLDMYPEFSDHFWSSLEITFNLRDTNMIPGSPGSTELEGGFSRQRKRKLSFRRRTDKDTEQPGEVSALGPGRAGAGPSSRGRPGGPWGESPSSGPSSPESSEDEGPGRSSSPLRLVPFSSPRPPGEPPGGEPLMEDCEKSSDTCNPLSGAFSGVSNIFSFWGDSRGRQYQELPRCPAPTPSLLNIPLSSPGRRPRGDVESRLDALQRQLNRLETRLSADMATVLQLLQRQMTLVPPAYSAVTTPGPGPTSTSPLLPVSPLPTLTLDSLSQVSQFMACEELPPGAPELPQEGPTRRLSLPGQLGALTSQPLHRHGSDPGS
T1 sequence (Q14432 whole entry): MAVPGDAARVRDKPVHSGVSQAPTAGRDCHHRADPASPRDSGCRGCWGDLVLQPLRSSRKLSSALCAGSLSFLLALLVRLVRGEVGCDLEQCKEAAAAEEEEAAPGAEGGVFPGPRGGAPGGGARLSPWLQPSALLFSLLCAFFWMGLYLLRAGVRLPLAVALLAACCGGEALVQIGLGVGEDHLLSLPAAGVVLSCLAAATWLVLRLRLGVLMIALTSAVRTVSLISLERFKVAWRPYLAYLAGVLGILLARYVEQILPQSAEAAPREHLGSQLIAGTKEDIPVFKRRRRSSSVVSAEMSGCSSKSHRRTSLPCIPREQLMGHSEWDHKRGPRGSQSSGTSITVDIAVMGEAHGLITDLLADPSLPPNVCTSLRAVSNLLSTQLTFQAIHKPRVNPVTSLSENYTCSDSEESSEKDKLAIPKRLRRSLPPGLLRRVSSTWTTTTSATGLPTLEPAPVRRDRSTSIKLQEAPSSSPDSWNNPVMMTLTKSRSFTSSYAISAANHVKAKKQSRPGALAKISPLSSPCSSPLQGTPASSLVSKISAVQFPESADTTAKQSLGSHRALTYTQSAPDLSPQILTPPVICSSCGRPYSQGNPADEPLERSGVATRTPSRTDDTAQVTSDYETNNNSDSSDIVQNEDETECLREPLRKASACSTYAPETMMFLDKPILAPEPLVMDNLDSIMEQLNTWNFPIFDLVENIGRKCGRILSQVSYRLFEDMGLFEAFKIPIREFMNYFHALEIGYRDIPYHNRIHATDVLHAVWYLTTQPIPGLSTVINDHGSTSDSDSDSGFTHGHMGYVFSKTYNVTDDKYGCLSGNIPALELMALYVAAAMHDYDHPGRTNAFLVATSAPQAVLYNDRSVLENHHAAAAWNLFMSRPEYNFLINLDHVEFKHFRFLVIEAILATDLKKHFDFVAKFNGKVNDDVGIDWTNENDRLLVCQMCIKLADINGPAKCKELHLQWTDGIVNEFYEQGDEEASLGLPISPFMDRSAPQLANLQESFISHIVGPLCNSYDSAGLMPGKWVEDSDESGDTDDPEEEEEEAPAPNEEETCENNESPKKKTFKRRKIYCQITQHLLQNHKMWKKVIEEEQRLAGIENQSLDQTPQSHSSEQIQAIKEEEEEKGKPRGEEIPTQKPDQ
T2 sequence (Q13946 whole entry): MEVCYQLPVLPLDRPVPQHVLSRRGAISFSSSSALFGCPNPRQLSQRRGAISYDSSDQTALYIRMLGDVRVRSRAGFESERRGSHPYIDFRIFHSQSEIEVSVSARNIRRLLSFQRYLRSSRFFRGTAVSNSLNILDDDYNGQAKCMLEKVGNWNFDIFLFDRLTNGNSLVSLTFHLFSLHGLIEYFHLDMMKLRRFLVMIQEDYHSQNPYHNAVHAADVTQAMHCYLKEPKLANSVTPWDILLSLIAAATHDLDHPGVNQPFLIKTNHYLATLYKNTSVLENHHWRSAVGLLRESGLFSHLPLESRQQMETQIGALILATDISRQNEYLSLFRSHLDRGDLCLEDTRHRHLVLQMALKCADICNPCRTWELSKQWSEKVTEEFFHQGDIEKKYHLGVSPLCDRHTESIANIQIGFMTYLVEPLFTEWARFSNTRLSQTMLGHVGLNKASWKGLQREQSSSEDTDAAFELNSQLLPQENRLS

Structure (SMILES) | Ki [1] [µM] | Ki [2] [µM] | Ki [3] [µM] | hepatocyte CLint [4] [µL/min/1e6 cells] | hepatocyte CLint [6] [µL/min/1e6 cells] | also measured
COc1cc2c(cc1OC)-c1c(-c3ccncc3)ncn1CC2 | 0.101 | – | – | – | – | –
COc1cccc(-c2ncn3c2-c2cc(OC)c(OC)cc2CC3)c1 | 0.03 | 0.136 | 5.54 | > 14 | 66 | hepatocyte CLint [5]: 61 µL/min/1e6 cells
COc1cc2c(cc1OC)-c1c(-c3cccnc3)ncn1C(C)C2 (stereo not given) | 0.012 | – | – | – | – | inhibition [7]: 97%
CCOc1cccc(-c2ncn3c2-c2cc(OC)c(OC)cc2CC3)c1 | 0.008 | 0.277 | 3.76 | > 14 | 66 | hepatocyte CLint [5]: 61 µL/min/1e6 cells
COc1cc2c(cc1OC)-c1c(-c3cccc(Br)c3)ncn1CC2 | 0.032 | 1.28 | 10.1 | > 14 | 66 | hepatocyte CLint [5]: 61 µL/min/1e6 cells
COc1cc2c(cc1OC)-c1c(-c3cnc(C(=O)NC4CCOCC4)s3)ncn1CC2 | 0.0043 | 0.828 | 0.55 | 1.4 | 22.7 | hepatocyte CLint [5]: 5.7 µL/min/1e6 cells
COc1cc2c(cc1OC)-c1c(C3CCCCC3)ncn1CC2 | 0.199 | – | – | – | – | –
COc1cc2c(cc1OC)-c1c(-c3ccccc3)ncn1CC2 | 0.121 | – | – | – | – | –
COc1cc2c(cc1OC)-c1c(-c3cncnc3)ncn1CC2 | 0.04 | – | – | – | – | inhibition [7]: 14%; inhibition [8]: 13%
COc1cc2c(cc1OC)-c1c(-c3cnc(CO)s3)ncn1CC2 | 0.026 | 0.54 | 4.6 | – | – | –
COc1cc2c(cc1OC)-c1c(-c3cccc(N4CCOCC4)c3)ncn1CC2 | 0.0064 | 1.47 | 7.5 | > 14 | 66 | hepatocyte CLint [5]: 61 µL/min/1e6 cells
COc1cc2c(cc1OC)-c1c(-c3cnco3)ncn1CC2 | 0.031 | 1.74 | 11.1 | 25 | 67 | –
COc1cc2c(cc1OC)-c1c(-c3cnc(N4CCOCC4)s3)ncn1CC2 | 0.026 | 0.177 | 2.47 | – | – | –
COc1cc2c(cc1OC)-c1c(-c3cncn3C)ncn1CC2 | 0.264 | – | – | – | – | –
COc1cc2c(cc1OC)-c1c(-c3cccc(Cl)c3)ncn1CC2 | 0.033 | 0.954 | 6.93 | > 14 | 66 | hepatocyte CLint [5]: 61 µL/min/1e6 cells
COc1cc2c(cc1OC)-c1c(-c3cnc(C(=O)N4CCCOCC4)s3)ncn1CC2 | 0.0015 | 0.024 | 0.269 | – | – | –

Structure (SMILES) | Ki [1] [µM] | Ki [2] [µM] | Ki [3] [µM] | hepatocyte CLint [4] [µL/min/1e6 cells] | hepatocyte CLint [6] [µL/min/1e6 cells] | also measured
COc1cc2c(cc1OC)-c1c(-c3ccc(Cl)cc3)ncn1CC2 | 0.183 | – | – | – | – | –
COc1ccc(-c2ncn3c2-c2cc(OC)c(OC)cc2CC3)cc1 | 0.114 | – | – | – | – | –
COc1cc2c(cc1OC)-c1c(-c3cnc(C(=O)N4CCOCC4)s3)ncn1CC2 | 0.01 | 0.099 | 0.613 | – | – | –
COc1cc2c(cc1OC)-c1c(-c3cncs3)nc(C)n1CC2 | 0.02 | 0.968 | 6.12 | 7.5 | 65.5 | hepatocyte CLint [5]: 9.2 µL/min/1e6 cells; solubility [9]: > 150 µM; inhibition at 10 µM (hERG (KCNH2)): 10%; pKa [10]: 5; Ki (Phosphodiesterase 1): > 7.1 µM; Ki [11]: > 7.1 µM; Ki (Phosphodiesterase 4): > 7.1 µM; Ki [12]: > 7.1 µM; Ki (Phosphodiesterase 6): > 7.1 µM; Ki (Phosphodiesterase 8): > 7.1 µM; Ki [13]: > 7.1 µM; Ki [14]: > 7.1 µM
COc1cc2c(cc1OC)-c1c(-c3cocn3)ncn1CC2 | 0.508 | – | – | – | – | –
COc1cc2c(cc1OC)-c1c(-c3cnc(C(=O)NCc4ccccc4)s3)ncn1CC2 | 0.04 | > 100 | 0.507 | – | – | –
COc1cc2c(cc1OC)-c1c(-c3cnc(CN4CCOCC4)s3)ncn1CC2 | 0.0066 | 0.148 | 4.6 | – | – | –
COc1cc2c(cc1OC)-c1c(-c3ccccc3OC)ncn1CC2 | 0.212 | – | – | – | – | –
COc1cc2c(cc1OC)-c1c(-c3cnc(C)s3)ncn1CC2 | 0.186 | – | – | – | – | –
COc1cc2c(cc1OC)-c1c(-c3cnc(CN4CCCOCC4)s3)ncn1CC2 | 0.0038 | 0.224 | 3.77 | – | – | –
COc1cc2c(cc1OC)-c1c(-c3cccnc3)nc(C)n1CC2 | 0.025 | 0.727 | 5.98 | 0.4 | 26.6 | hepatocyte CLint [5]: 3.6 µL/min/1e6 cells; solubility [9]: > 200 µM; inhibition at 10 µM (hERG (KCNH2)): 29%; pKa [10]: 4; Ki (Phosphodiesterase 1): > 7.95 µM; Ki [11]: > 7.95 µM; Ki (Phosphodiesterase 4): > 7.95 µM; Ki [12]: > 7.95 µM; Ki (Phosphodiesterase 6): > 7.95 µM; Ki (Phosphodiesterase 8): > 7.95 µM; Ki [13]: > 7.95 µM; Ki [14]: > 7.95 µM
COc1cc2c(cc1OC)-c1c(-c3cscn3)ncn1CC2 | 0.861 | – | – | – | – | –
COc1cc2c(cc1OC)-c1c(-c3ccccn3)ncn1CC2 | 0.24 | – | – | – | – | –
COc1cc2c(cc1OC)-c1c(-c3cncs3)ncn1CC2 | – | 0.555 | 3.7 | – | – | Activity (Rattus norvegicus): Active; concentration at 1 h [15]: 350 ng/g; solubility [9]: > 200 µM; inhibition at 10 µM (hERG (KCNH2)): 26%; pKa [10]: 4.3; Ki (Phosphodiesterase 1): > 2 µM; Ki [11]: > 2 µM; Ki (Phosphodiesterase 4): > 2 µM; Ki [12]: > 2 µM; Ki (Phosphodiesterase 6): > 2 µM; Ki (Phosphodiesterase 8): > 2 µM; Ki [13]: > 2 µM; Ki [14]: > 2 µM
COc1cc2c(cc1OC)-c1c(-c3ccccc3Cl)ncn1CC2 | 0.628 | – | – | – | – | –
COc1cc2c(cc1OC)-c1c(-c3cnc(C(=O)N(C)C(C)(C)C)s3)ncn1CC2 | 0.0087 | 0.149 | 0.243 | 66 | 59 | hepatocyte CLint [5]: 49 µL/min/1e6 cells; solubility [9]: > 200 µM; inhibition at 10 µM (hERG (KCNH2)): 40%; pKa [10]: 4; Ki (Phosphodiesterase 1): > 2 µM; Ki [11]: > 2 µM; Ki (Phosphodiesterase 4): > 2 µM; Ki [12]: > 2 µM; Ki (Phosphodiesterase 6): > 2 µM; Ki (Phosphodiesterase 8): > 2 µM; Ki [13]: > 2 µM; Ki [14]: > 2 µM

From ChEMBL document CHEMBL2016496, “The SAR development of dihydroimidazoisoquinoline derivatives as phosphodiesterase 10A inhibitors for the treatment of schizophrenia” (Bioorg Med Chem Lett, 2012)
